Active and inactive are the calls of the source. No cut-off for these calls is given here.

One experiment concerns A2780. The experiment is described as follows: Cytotoxicity against human A2780 cells after 4 days by MTT assay. The class given is functional, cell-based. For orientation: Tetrazolium assays rely on reduction of a dye to a coloured formazan, in cell work by metabolically active cells.
Experiment [1] has as its target T1, Tyrosine-protein phosphatase non-receptor type 1 (Homo sapiens) (UniProt P18031).
T1 sequence (whole entry): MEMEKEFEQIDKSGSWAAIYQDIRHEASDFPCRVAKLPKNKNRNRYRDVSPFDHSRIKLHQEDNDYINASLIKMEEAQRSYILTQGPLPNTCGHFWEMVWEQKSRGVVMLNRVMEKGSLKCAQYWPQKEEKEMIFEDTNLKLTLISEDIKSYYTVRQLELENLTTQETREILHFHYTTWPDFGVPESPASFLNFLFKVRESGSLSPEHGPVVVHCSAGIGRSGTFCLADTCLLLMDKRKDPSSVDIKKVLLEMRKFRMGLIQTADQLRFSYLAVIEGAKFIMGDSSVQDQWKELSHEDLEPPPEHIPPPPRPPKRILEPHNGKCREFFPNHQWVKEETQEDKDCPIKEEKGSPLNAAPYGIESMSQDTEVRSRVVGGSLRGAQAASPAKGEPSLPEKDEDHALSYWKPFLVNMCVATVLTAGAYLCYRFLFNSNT
The experiment is described as follows: Inhibition of GST-tagged human PTP1B.

Experiment [2] concerns Human immunodeficiency virus 1. The experiment is described as follows: Antiviral activity against HIV-1 NL4-3 expressing VSV-G envelope infected in human 293T cells assessed as inhibition of viral replication after 48 hrs by Luciferase reporter gene assay. In kind it is functional, organism-based. The method, boiled down:
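VSV-G-pseudotyped, env-deficient pNL4-3.luc.R-E- virions made by calcium phosphate cotransfection of 293 cells, then filtered. Virions quantified by p24 ELISA and diluted to 0.2 ng p24/mL. Compounds added 15 min before virus, with solvent-only blank. Luciferase in lysates read 48 h post-infection. Zidovudine served as positive control.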
For orientation: In a reporter assay the amount or activity of a reporter protein is the signal.

`CC1=C2C=C3CC[C@@H]4C(C)(C)[C@@H](O)CC[C@@]4(C)[C@@H]3C[C@H]2OC1=O`: the outcome (with A2780; in experiment [2]) was inactive. Further, the inhibition entry in experiment [1] was “inactive”.
Consider `C=C(C)[C@H](CC[C@@H](C)[C@@H]1CC[C@]2(C)C3=C(CC[C@@]12C)[C@@]1(C)CC[C@H](O)C(C)(C)[C@@H]1CC3=O)OO`, for which, in the experiment on A2780, the result was inactive. Moreover, the inhibition result in experiment [1] and in experiment [2] was “inactive” in each case.
Consider `C=C(C)[C@H](O)CC[C@H](C)[C@@H]1CC[C@]2(C)C3=CC[C@H]4C(C)(C)[C@@H](O)CC[C@]4(C)C3=CC[C@@]12C`, for which the outcome in the experiment on A2780 was inactive. The inhibition entry in experiment [1] and in experiment [2] was “inactive” in each case.
In the case of `COc1ccc(C(=O)OCCc2ccc(O)cc2)cc1`, the outcome (in the experiment on A2780; in experiment [2]) was inactive. For the same molecule, in experiment [1], the inhibition entry was “inactive”.
In the case of `CCCCCCCCCCCCCCCCCCCCCCCCCCCCCCO`, the outcome (in the experiment on A2780; in experiment [2]) was inactive. Moreover, the inhibition entry in experiment [1] was “inactive”.
Broadly, the IC50 is the concentration that gives 50% inhibition. As to `C/C1=C\[C@@H]2[C@H](CC[C@@]3(C)O[C@@H]3[C@H]3[C@@H](O)[C@@H](C)C[C@]3(OC(=O)/C=C/c3ccccc3)C1=O)C2(C)C` [JOLKINOL B], the result with A2780 was inactive. For the same molecule, the inhibition entry in experiment [1] was “inactive”. In experiment [2] (Human immunodeficiency virus 1, NL4-3, HEK-293T), the IC50 turned out to be 12.6 µM.
`C[C@@H](C/C=C/C(C)(C)OO)[C@@H]1CC[C@]2(C)C3=C(CC[C@@]12C)[C@@]1(C)CC[C@H](O)C(C)(C)[C@@H]1CC3=O`: the outcome in the experiment on A2780 was inactive. For the same molecule, the inhibition result in experiment [1] and in experiment [2] was “inactive” each time.
With `COc1cc2ccc(=O)oc2cc1O`, the result (in the experiment with A2780; in experiment [2]) was inactive. The inhibition entry in experiment [1] is “inactive”.
As to `CC[C@H](CC[C@@H](C)[C@H]1CC[C@H]2[C@@H]3CC=C4C[C@@H](O)CC[C@]4(C)[C@H]3CC[C@]12C)C(C)C`, the result (with A2780; in experiment [2]) was inactive. In addition, the inhibition entry in experiment [1] is “inactive”.
Take `O=C(O)/C=C/c1ccccc1`: the result (in the experiment on A2780; in experiment [2]) was inactive. In addition, the inhibition result in experiment [1] is “inactive”.
With `C=C(C)[C@H](CC[C@H](C)[C@@H]1CC[C@]2(C)C3=C(CC[C@@]12C)[C@@]1(C)CC[C@H](O)C(C)(C)[C@@H]1CC3=O)OO`, the outcome in the experiment on A2780 was inactive. Besides, the inhibition entry in experiment [1] and in experiment [2] was “inactive” throughout.
As to `CCCCC/C=C/C=C\C(=O)O[C@H]1C(C)=C[C@]23C(=O)[C@@H](C=C(COC(C)=O)[C@@H](O)[C@]12O)[C@H]1[C@@H](C[C@H]3C)C1(C)C`, the result (with A2780; in experiment [2]) was inactive. For the same molecule, the inhibition result in experiment [1] was “inactive”.
Turning to `CCCCCCCCCCCCCCCC(=O)OCC(O)CO` (stereo not given), the result (in the experiment on A2780; in experiment [2]) was inactive. Further, the inhibition result in experiment [1] was “inactive”.
With `CC1=C2C=C3CC[C@@H]4C(C)(C)C(=O)CC[C@@]4(C)[C@@H]3C[C@H]2OC1=O`, the result (in the experiment on A2780; in experiment [2]) was inactive. Further, the inhibition result in experiment [1] was “inactive”.
Take `CCCCCCCCCC/C=C\CCCCCC(=O)OC(CO)CO`: the result (in the experiment on A2780; in experiment [2]) was inactive. Besides, the inhibition entry in experiment [1] was “inactive”.
For `C=C(C)[C@H](O)CC[C@H](C)[C@@H]1CC[C@]2(C)C3=C(CC[C@@]12C)[C@@]1(C)CC[C@H](O)C(C)(C)[C@@H]1CC3`, in the experiment with A2780, the result was inactive. For the same molecule, the inhibition result in experiment [1] and in experiment [2] was “inactive” each time.
Turning to `CC(=O)O[C@H]1CC[C@@]2(C)[C@@H]3C[C@@H]4OC(=O)C(C)=C4C=C3CC[C@@H]2C1(C)C`, the outcome (in the experiment with A2780; in experiment [2]) was inactive. Also, the inhibition result in experiment [1] is “inactive”.
In the case of `CC(=O)O[C@]12C[C@H](C)[C@H](O)[C@@H]1/C=C(\C)CC[C@H]1[C@@H](/C=C(\C)C2=O)C1(C)C`, the result (in the experiment with A2780; in experiment [2]) was inactive. The inhibition entry in experiment [1] was “inactive”.
Take `CC1=C2C=C3CC[C@@H]4C(C)(C)[C@H](O)CC[C@@]4(C)[C@@H]3C[C@H]2OC1=O`: the result (in the experiment on A2780; in experiment [2]) was inactive. Moreover, the inhibition result in experiment [1] is “inactive”.
For `C[C@H]1[C@H](C)CC[C@]2(CO)CC[C@]3(C)C(=CC[C@@H]4[C@@]5(C)CC[C@H](O)C(C)(C)[C@@H]5CC[C@]43C)[C@H]12`, the outcome (in the experiment with A2780; in experiment [2]) was inactive. For the same molecule, in experiment [1], the inhibition result was “inactive”.
For `C/C1=C\[C@@H]2[C@H](CC[C@@]3(C)O[C@@H]3[C@H]3[C@@H](O)[C@@H](C)C[C@]3(OC(=O)c3ccccc3)C1=O)C2(C)C`, the outcome (in the experiment on A2780; in experiment [2]) was inactive. In addition, in experiment [1], the inhibition result is “inactive”.
For the molecule `C=C(C)[C@@H](CC[C@H](C)[C@@H]1CC[C@]2(C)C3=C(CC[C@@]12C)[C@@]1(C)CC[C@H](O)C(C)(C)[C@@H]1CC3=O)OO`, the outcome with A2780 was inactive. The inhibition result in experiment [1] and in experiment [2] was “inactive” each time.
In the case of `C=C(C)[C@@H]1CC[C@]2(CO)CC[C@]3(C)[C@H](CC[C@@H]4[C@@]5(C)CC[C@H](O)C(C)(C)[C@@H]5CC[C@]43C)[C@@H]12` [BETULIN], half-maximal inhibition in the experiment on A2780 (A2780, 96 h) (IC50) required 6.1 µM. For the same molecule, the inhibition result in experiment [1] is “inactive”. For the same molecule, in experiment [2], the outcome was inactive.
As to `C[C@@H](C/C=C/C(C)(C)OO)[C@@H]1CC[C@]2(C)C3=C(C(=O)C[C@@]12C)[C@@]1(C)CC[C@H](O)C(C)(C)[C@@H]1CC3=O`, the outcome in the experiment on A2780 was inactive. Moreover, the inhibition entry in experiment [1] and in experiment [2] was “inactive” throughout.
On to `CC1(C)CC[C@]2(CO)CC[C@]3(C)C(=CC[C@@H]4[C@@]5(C)CC[C@H](O)C(C)(C)[C@@H]5CC[C@]43C)[C@@H]2C1`, for which the outcome (with A2780; in experiment [2]) was inactive. For the same molecule, the inhibition entry in experiment [1] is “inactive”.

(Values after ChEMBL document CHEMBL1154243, “Chemical Constituents of the Roots of Euphorbia micractina” (J Nat Prod, 2009).)
